Test results reported in ChEMBL document CHEMBL1126197, “Orally active beta-lactam inhibitors of human leukocyte elastase-1. Activity of 3,3-diethyl-2-azetidinones” (J Med Chem, 1992).

Tests used:
[1] = molecular target: T1, Neutrophil elastase (Homo sapiens) (UniProt P08246); assay: elastase inhibitory activity, evaluated for second order rate constant (time-dependent inhibition)
T1 sequence (whole entry): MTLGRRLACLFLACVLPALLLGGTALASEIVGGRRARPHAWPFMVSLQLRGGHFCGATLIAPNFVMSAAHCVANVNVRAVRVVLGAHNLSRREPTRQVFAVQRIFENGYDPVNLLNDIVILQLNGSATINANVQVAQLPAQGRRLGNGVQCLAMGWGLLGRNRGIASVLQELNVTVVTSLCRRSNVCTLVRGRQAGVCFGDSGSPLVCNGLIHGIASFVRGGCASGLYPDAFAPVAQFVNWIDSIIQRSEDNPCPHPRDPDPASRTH
In short: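 HLE-catalyzed hydrolysis of MeO-Suc-Ala-Ala-Pro-Ala-pNA was followed while enzyme inactivation was monitored for 15 min. Second-order rate constants (kobs/I, M-1 s-1) were derived from this time-dependent inactivation.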

[2] = molecular target: T1, Neutrophil elastase (Homo sapiens); assay: Percent inhibition in elastase-induced lung haemorrhage, when the compound is dosed orally at 30 mg/kg 30 min before challenge by HLE (Human leukocyte elastase); format: functional, organism-based; parameters: dose 30 mg/kg
In short: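 Anesthetized hamsters received the compound orally 30 min before intratracheal instillation of 50 units HLE. After 3 h, hemoglobin in the lung lavage was measured spectrophotometrically. Percent inhibition of hemorrhage was calculated for the drug-treated group against the vehicle-only group.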

Row | second order rate constant kobs/[I] [1] [M⁻¹ s⁻¹] | inhibition [2] [%] | SMILES
1 | 5000 | 10 | CCC1(CC)C(=O)N(C(=O)NCc2ccc3c(c2)OCO3)C1Oc1ccc(C(=O)O)cc1 (configuration not stated)
2 | 4800 | 15 | CCC1(CC)C(=O)N(C(=O)NCCCCCc2ccccc2)C1Oc1ccc(C(=O)O)cc1 (configuration not stated)
3 | 7000 | 47 | CCC1(CC)C(=O)N(C(=O)NCc2cccc(C)c2)C1Oc1ccc(C(=O)O)cc1 (configuration not stated)
4 | 13100 | 64 | CCC1(CC)C(=O)N(C(=O)NCc2ccc(OC)c(C)c2)C1Oc1ccc(C(=O)O)cc1 (configuration not stated)
5 | 9200 | 35 | CCC1(CC)C(=O)N(C(=O)NCCCCc2ccccc2)C1Oc1ccc(C(=O)O)cc1 (configuration not stated)
6 | 3400 | 30 | CCC1(CC)C(=O)N(C(=O)NCCCCOc2ccccc2)C1Oc1ccc(C(=O)O)cc1 (configuration not stated)
7 | 2300 | 34 | CCN(Cc1ccccc1)C(=O)N1C(=O)C(CC)(CC)C1Oc1ccc(C(=O)O)cc1 (configuration not stated)
8 | 8400 | – | CCC1(CC)C(=O)N(C(=O)NCc2cccc3ccccc23)C1Oc1ccc(C(=O)O)cc1 (configuration not stated)
9 | 3000 | – | CCC1(CC)C(=O)N(C(=O)NCc2ccc(O)cc2)C1Oc1ccc(C(=O)O)cc1 (configuration not stated)
10 | 1300 | 33 | CCC1(CC)C(=O)N(C(=O)NCCc2ccccc2)C1Oc1ccc(C(=O)O)cc1 (configuration not stated)
11 | 5900 | 37 | CCC1(CC)C(=O)N(C(=O)NCc2ccc(C(C)=O)cc2)C1Oc1ccc(C(=O)O)cc1 (configuration not stated)
12 | 5100 | 22 | CCC1(CC)C(=O)N(C(=O)NCc2ccc([N+](=O)[O-])cc2)C1Oc1ccc(C(=O)O)cc1 (configuration not stated)
13 | 1500 | 56 | CCC1(CC)C(=O)N(C(=O)NCc2ccccc2)C1Oc1ccc(C(=O)O)cc1 (configuration not stated)
14 | 21300 | 37 | CCC1(CC)C(=O)N(C(=O)NCc2ccc3ccccc3c2)C1Oc1ccc(C(=O)O)cc1 (configuration not stated)
15 | 12000 | -9 | CCC1(CC)C(=O)N(C(=O)NCc2ccc(OCc3ccccc3)cc2)C1Oc1ccc(C(=O)O)cc1 (configuration not stated)
16 | 5200 | 60 | CCC1(CC)C(=O)N(C(=O)NCc2ccc(OC)cc2)C1Oc1ccc(C(=O)O)cc1 (configuration not stated)
17 | 700 | 33 | CCC1(CC)C(=O)N(C(=O)NCc2ccccc2C)C1Oc1ccc(C(=O)O)cc1 (configuration not stated)
18 | 4500 | 72 | CCC1(CC)C(=O)N(C(=O)NCc2ccc(C)cc2)C1Oc1ccc(CC(=O)O)cc1 (configuration not stated)
19 | 1200 | 73 | CCC1(CC)C(=O)N(C(=O)NCc2ccccc2N)C1Oc1ccc(C(=O)O)cc1 (configuration not stated)
20 | 2100 | 8 | CCC1(CC)C(=O)N(C(=O)NCCC(=O)c2ccccc2)C1Oc1ccc(C(=O)O)cc1 (configuration not stated)
21 | 1300 | 53 | CCC1(CC)C(=O)N(C(=O)NCc2ccsc2)C1Oc1ccc(C(=O)O)cc1 (configuration not stated)

Second part, the compound before the results:

Row | SMILES | second order rate constant kobs/[I] [1] [M⁻¹ s⁻¹] | inhibition [2] [%]
22 | CCC1(CC)C(=O)N(C(=O)NCc2cccs2)C1Oc1ccc(C(=O)O)cc1 (configuration not stated) | 4900 | 52
23 | CCC1(CC)C(=O)N(C(=O)NCc2ccco2)C1Oc1ccc(C(=O)O)cc1 (configuration not stated) | 5200 | 58
24 | CCc1ccc(CNC(=O)N2C(=O)C(CC)(CC)C2Oc2ccc(C(=O)O)cc2)cc1 (configuration not stated) | 8200 | 46
25 | CCC1(CC)C(=O)N(C(=O)NCc2ccc(SC)cc2)C1Oc1ccc(C(=O)O)cc1 (configuration not stated) | 9400 | 28
26 | CCC1(CC)C(=O)N(C(=O)NCc2ccc(Cl)cc2)C1Oc1ccc(C(=O)O)cc1 (configuration not stated) | 3400 | 29
27 | CCC1(CC)C(=O)N(C(=O)NCCCCCCc2ccccc2)C1Oc1ccc(C(=O)O)cc1 (configuration not stated) | 5000 | 14
28 | CCC1(CC)C(=O)N(C(=O)NCc2ccc(N(C)C)cc2)C1Oc1ccc(C(=O)O)cc1 (configuration not stated) | 10000 | 25
29 | CCCCCCCCCNC(=O)N1C(=O)C(CC)(CC)C1Oc1ccc(C(=O)O)cc1 (configuration not stated) | 8300 | –
30 | CCC1(CC)C(=O)N(C(=O)NCc2ccc(C)c(OC)c2)C1Oc1ccc(C(=O)O)cc1 (configuration not stated) | 6500 | 76
31 | CCC1(CC)C(=O)N(C(=O)NCc2ccc(C(N)=O)cc2)C1Oc1ccc(C(=O)O)cc1 (configuration not stated) | 4300 | 10
32 | CCC1(CC)C(=O)N(C(=O)NCc2cc(C)cc(C)c2)C1Oc1ccc(C(=O)O)cc1 (configuration not stated) | 14700 | 69
33 | CCC1(CC)C(=O)N(C(=O)NCCCC(=O)c2ccccc2)C1Oc1ccc(C(=O)O)cc1 (configuration not stated) | 2000 | 0
34 | CCC1(CC)C(=O)N(C(=O)NCc2ccc(C)c(C)c2)C1Oc1ccc(C(=O)O)cc1 (configuration not stated) | 21000 | 52
35 | CCC1(CC)C(=O)N(C(=O)NCc2ccccc2)C1Oc1ccc(CC(=O)O)cc1 (configuration not stated) | 3200 | 71
36 | CCC1(CC)C(=O)N(C(=O)NCc2ccc(N)cc2)C1Oc1ccc(C(=O)O)cc1 (configuration not stated) | 1800 | 2
37 | CCC1(CC)C(=O)N(C(=O)NCc2ccc(-c3ccccc3)cc2)C1Oc1ccc(C(=O)O)cc1 (configuration not stated) | 23200 | 24
38 | CCC1(CC)C(=O)N(C(=O)NCCCC(O)c2ccccc2)C1Oc1ccc(C(=O)O)cc1 (configuration not stated) | 5100 | –
39 | CCC1(CC)C(=O)N(C(=O)NCCCOc2ccccc2)C1Oc1ccc(C(=O)O)cc1 (configuration not stated) | 3500 | 40
40 | CCC1(CC)C(=O)N(C(=O)NCc2ccc(C)cc2C)C1Oc1ccc(C(=O)O)cc1 (configuration not stated) | 1500 | 45
41 | CCC1(CC)C(=O)N(C(=O)NCCCc2ccccc2)C1Oc1ccc(C(=O)O)cc1 (configuration not stated) | 4500 | 12
42 | CCC1(CC)C(=O)N(C(=O)NCC2CCCCC2)C1Oc1ccc(C(=O)O)cc1 (configuration not stated) | 1400 | 0
43 | CCC1(CC)C(=O)N(C(=O)NCc2ccccc2O)C1Oc1ccc(C(=O)O)cc1 (configuration not stated) | 1500 | -2
44 | CCC1(CC)C(=O)N(C(=O)NCc2ccc(C)cc2)C1Oc1ccc(C(=O)O)cc1 (configuration not stated) | 4000 | 86
45 | CCCCNC(=O)N1C(=O)C(CC)(CC)C1Oc1ccc(C(=O)O)cc1 (configuration not stated) | 800 | 45
46 | CCC1(CC)C(=O)N(C(=O)NCc2ccc(-c3ccccc3)cc2)C1Oc1ccc(CC(=O)O)cc1 (configuration not stated) | 29000 | 19
47 | CCC1(CC)C(=O)N(C(=O)NCc2ccc(F)cc2)C1Oc1ccc(C(=O)O)cc1 (configuration not stated) | 2300 | 4
48 | CCC1(CC)C(=O)N(C(=O)NCc2ccc(C(=O)O)cc2)C1Oc1ccc(C(=O)O)cc1 (configuration not stated) | 2200 | 25
